Like-named read-outs stand apart in the source and are kept apart here. Values belong to the compound of their own block, whether it stands above or below them.
Columns and labels:
[1] = assay type: physicochemical, rat
[2] = Rat pharmacokinetic study of DZ2002; assay type: in vivo, Sprague-Dawley rats
How it was run: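 Sprague-Dawley rats (230–280 g), four groups of 3 male + 3 female. Single tail-vein bolus of 5 mg/kg (normal saline), or single gavage doses of 5, 10 or 25 mg/kg. Blood (~100 μL) drawn at 0, 5, 15, 30 min and 1, 2, 4, 6, 8, 11, 24 h into heparinized tubes holding 400 μL methanol with 500 nM internal standard, then centrifuged. Parent and acid metabolite measured by LC-MS/MS. Non-compartmental analysis; F from dose-normalized po/iv AUC0–∞, either parent alone or parent plus acid.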

[3] = system: rat blood carboxylesterases; assay type: in vitro ADME; settings: up to 30 min
How it was run: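 Fresh rat blood (200 μL) mixed first with 400 μL methanol, then test compound added. Incubated at 23 °C for 0, 2, 5, 10, 15 and 30 min in triplicate, then centrifuged. Supernatants analysed by LC-MS/MS (Synergi Fusion-RP column, water/methanol ammonium formate–formic acid gradient) for the acid metabolite.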

[4] = both, Sprague-Dawley, rat, blood, po
[5] = female, Sprague-Dawley, rat, blood, iv, 5 mg/kg
[6] = female, Sprague-Dawley, rat, blood, po, 5 mg/kg
[7] = female, Sprague-Dawley, rat, blood, po, 10 mg/kg
[8] = female, Sprague-Dawley, rat, blood, po, 25 mg/kg
[9] = male, Sprague-Dawley, rat, blood, iv, 5 mg/kg
[10] = male, Sprague-Dawley, rat, blood, po, 5 mg/kg
[11] = male, Sprague-Dawley, rat, blood, po, 10 mg/kg
[12] = male, Sprague-Dawley, rat, blood, po, 25 mg/kg
[13] = rats, intravenous DZ2002 at 5 mg/kg
[14] = after three cycles of freeze and thaw of −70 °C↔23 °C, 80 nM
[15] = after three cycles of freeze and thaw of −70 °C↔23 °C, 8000 nM
[16] = in rat blood at 23 °C for 4 h, 80 nM
[17] = in rat blood at 23 °C for 4 h, 8000 nM
[18] = in rat blood at −70 °C for 60 days, 80 nM
[19] = in rat blood at −70 °C for 60 days, 8000 nM
[20] = in supernatant of methanol-treated rat blood at 10 °C for 24 h, 80 nM
[21] = in supernatant of methanol-treated rat blood at 10 °C for 24 h, 8000 nM

Stability, response (%Control) ([1]; after three cycles of freeze and thaw of −70 °C↔23 °C, 500 nM): (98.4) %Control
Stability, response (%Control) ([1]; in rat blood at 23 °C for 4 h, 500 nM): (108) %Control
Stability, response (%Control) ([1]; in rat blood at −70 °C for 60 days, 500 nM): (104) %Control
Stability, response (%Control) ([1]; in stock solutions at −70 °C for 6 months, internal standard (500 nM)): (97.9) %Control
Stability, response (%Control) ([1]; in supernatant of methanol-treated rat blood at 10 °C for 24 h, 500 nM): (106) %Control
Compound: 3-(6-amino-9H-purin-9-yl)-2,2-diethylpropanoic acid [Internal standard, reference compound]

Compound: COC(=O)[C@@H](O)CCn1cnc2c(N)ncnc21 [DZ2002, Methyl (S)-4-(6-amino-9H-purin-9-yl)-2-hydroxybutanoate]
bioavailability [2, 4]: 90 to 159%
half-life [2, 4]: 18 to 54 min
F1 (oral bioavailability, from AUC of DZ2002) ([2]; female rat, oral DZ2002 at 5 mg/kg vs iv 5 mg/kg): 145 ± 27%
F1 (oral bioavailability, from AUC of DZ2002) ([2]; female rat, oral DZ2002 at 10 mg/kg vs iv 5 mg/kg): 90 ± 27%
F1 (oral bioavailability, from AUC of DZ2002) ([2]; female rat, oral DZ2002 at 25 mg/kg vs iv 5 mg/kg): 118 ± 41%
AUC(0-inf) [2, 5]: 0.68 ± 0.396 µM·h
AUC(0-t) [2, 5]: 0.66 ± 0.376 µM·h
MRT [2, 5]: 9 ± 3.6 min
Vd [2, 5]: 4.59 ± 0.96 L/kg
clearance [2, 5]: 590 mL/min/kg
concentration at 5 min [2, 5]: 3.03 ± 1.45 µM
half-life [2, 5]: 9 ± 6.6 min
AUC(0-inf) [2, 6]: 0.985 ± 0.184 µM·h
AUC(0-t) [2, 6]: 0.963 ± 0.182 µM·h
Cmax [2, 6]: 2.72 ± 0.418 µM
MRT [2, 6]: 25.8 ± 6.6 min
Tmax [2, 6]: 4.8 min
half-life [2, 6]: 18.6 ± 7.2 min
AUC(0-inf) [2, 7]: 1.23 ± 0.348 µM·h
AUC(0-t) [2, 7]: 1.18 ± 0.366 µM·h
Cmax [2, 7]: 2.13 ± 0.742 µM
MRT [2, 7]: 44.4 ± 9.6 min
Tmax [2, 7]: 8.4 ± 6 min
half-life [2, 7]: 32.4 ± 10.8 min
AUC(0-inf) [2, 8]: 4.02 ± 1.4 µM·h
AUC(0-t) [2, 8]: 3.95 ± 1.43 µM·h
Cmax [2, 8]: 8.49 ± 2.49 µM
MRT [2, 8]: 40.2 ± 13.8 min
Tmax [2, 8]: 4.8 min
half-life [2, 8]: 42.6 ± 25.2 min
F1 (oral bioavailability, from AUC of DZ2002) ([2]; male rat, oral DZ2002 at 5 mg/kg vs iv 5 mg/kg): 157 ± 18%
F1 (oral bioavailability, from AUC of DZ2002) ([2]; male rat, oral DZ2002 at 10 mg/kg vs iv 5 mg/kg): 146 ± 20%
F1 (oral bioavailability, from AUC of DZ2002) ([2]; male rat, oral DZ2002 at 25 mg/kg vs iv 5 mg/kg): 159 ± 48%
AUC(0-inf) [2, 9]: 0.504 ± 0.146 µM·h
AUC(0-t) [2, 9]: 0.495 ± 0.142 µM·h
MRT [2, 9]: 6.6 ± 1.2 min
Vd [2, 9]: 4.5 ± 1.22 L/kg
clearance [2, 9]: 707 mL/min/kg
concentration at 5 min [2, 9]: 2.46 ± 0.597 µM
half-life [2, 9]: 4.8 ± 0.6 min
AUC(0-inf) [2, 10]: 0.79 ± 0.092 µM·h
AUC(0-t) [2, 10]: 0.729 ± 0.052 µM·h
Cmax [2, 10]: 1.38 ± 0.457 µM
MRT [2, 10]: 40.2 ± 19.2 min
Tmax [2, 10]: 11.4 ± 6 min
half-life [2, 10]: 27 ± 13.8 min
AUC(0-inf) [2, 11]: 1.47 ± 0.199 µM·h
AUC(0-t) [2, 11]: 1.41 ± 0.171 µM·h
Cmax [2, 11]: 2.36 ± 1.1 µM
MRT [2, 11]: 49.8 ± 14.4 min
Tmax [2, 11]: 8.4 ± 6 min
half-life [2, 11]: 40.8 ± 29.4 min
AUC(0-inf) [2, 12]: 4 ± 1.21 µM·h
AUC(0-t) [2, 12]: 3.85 ± 1.15 µM·h
Cmax [2, 12]: 4.02 ± 0.898 µM
MRT [2, 12]: 72 ± 22.2 min
Tmax [2, 12]: 8.4 ± 6 min
half-life [2, 12]: 55.8 ± 16.2 min
Systemic clearance (CLtot,b) exceeding rat cardiac output (17.8 L/h/kg) [2, 13]: around 2 times
Systemic clearance (CLtot,b) exceeding rat hepatic blood flow rate (3.31 L/h/kg) [2, 13]: around 13 times
Stability, response (%Control) [1, 14]: (108) %Control
Stability, response (%Control) [1, 15]: (102) %Control
Stability, response (%Control) [1, 16]: (93.6) %Control
Stability, response (%Control) [1, 17]: (102) %Control
Stability, response (%Control) [1, 18]: (94.6) %Control
Stability, response (%Control) [1, 19]: (92.4) %Control
Stability, response (%Control) [1, 20]: (108) %Control
Stability, response (%Control) [1, 21]: (108) %Control
Formation of DZA in methanol-treated rat blood spiked with DZ2002 ([3]; 400 μL methanol to 50–200 μL rat blood, 23 °C): undetected
Stability of DZ2002 in rat blood ([3]; freshly collected rat blood, 1000 nM, 23 or 37 °C): quickly transformed into its acid metabolite DZA

half-life [2, 4]: 78 to 306 min
AUC(0-inf) [2, 5]: 4.8 ± 0.3 µM·h
AUC(0-t) [2, 5]: 4.71 ± 0.34 µM·h
MRT [2, 5]: 30.6 ± 1.8 min
concentration at 5 min [2, 5]: 15.5 µM
half-life [2, 5]: 73.2 ± 26.4 min
AUC(0-inf) [2, 6]: 4.36 ± 0.701 µM·h
AUC(0-t) [2, 6]: 4.27 ± 0.669 µM·h
Cmax [2, 6]: 6.49 ± 1.04 µM
MRT [2, 6]: 60.6 ± 5.4 min
Tmax [2, 6]: 11.4 ± 6 min
half-life [2, 6]: 124 ± 68.4 min
AUC(0-inf) [2, 7]: 7.81 ± 0.846 µM·h
AUC(0-t) [2, 7]: 7.6 ± 1.03 µM·h
Cmax [2, 7]: 7.23 ± 1.98 µM
MRT [2, 7]: 97.8 ± 44.4 min
Tmax [2, 7]: 16.8 ± 12.6 min
half-life [2, 7]: 233 ± 225 min
AUC(0-inf) [2, 8]: 18.4 µM·h
AUC(0-t) [2, 8]: 17.6 µM·h
Cmax [2, 8]: 19.8 µM
MRT [2, 8]: 177 ± 166 min
Tmax [2, 8]: 11.4 ± 6 min
half-life [2, 8]: 305 ± 218 min
AUC(0-inf) [2, 9]: 5.03 ± 0.212 µM·h
AUC(0-t) [2, 9]: 4.94 ± 0.226 µM·h
MRT [2, 9]: 33.6 ± 16.8 min
concentration at 5 min [2, 9]: 15.3 µM
half-life [2, 9]: 96.6 ± 104 min
AUC(0-inf) [2, 10]: 3.9 ± 0.501 µM·h
AUC(0-t) [2, 10]: 3.77 ± 0.608 µM·h
Cmax [2, 10]: 5.23 ± 2.59 µM
MRT [2, 10]: 74.4 ± 40.8 min
Tmax [2, 10]: 19.8 ± 8.4 min
half-life [2, 10]: 79.8 ± 38.4 min
AUC(0-inf) [2, 11]: 6.81 ± 0.223 µM·h
AUC(0-t) [2, 11]: 6.71 ± 0.267 µM·h
Cmax [2, 11]: 7.03 ± 1.05 µM
MRT [2, 11]: 78.6 ± 11.4 min
Tmax [2, 11]: 19.8 ± 8.4 min
half-life [2, 11]: 87.6 ± 13.8 min
AUC(0-inf) [2, 12]: 18.4 µM·h
AUC(0-t) [2, 12]: 18.1 µM·h
Cmax [2, 12]: 16 µM
MRT [2, 12]: 96 ± 18.6 min
Tmax [2, 12]: 25.2 ± 8.4 min
half-life [2, 12]: 167 ± 82.8 min
Stability, response (%Control) [1, 14]: (98.1) %Control
Stability, response (%Control) [1, 15]: (89.5) %Control
Stability, response (%Control) [1, 16]: (95.2) %Control
Stability, response (%Control) [1, 17]: (97.5) %Control
Stability, response (%Control) [1, 18]: (108) %Control
Stability, response (%Control) [1, 19]: (112) %Control
Stability, response (%Control) [1, 20]: (106) %Control
Stability, response (%Control) [1, 21]: (109) %Control
Compound: Nc1ncnc2c1ncn2CCC(O)C(=O)O (stereo not shown) [DZA, 4-(6-amino-9H-purin-9-yl)-2-hydroxybutyric acid]

Source: publication PMC6355468 (Journal of Pharmaceutical Analysis, 2018)
